Experimental data from ChEMBL document CHEMBL3779825, “Design, Synthesis, and Structural Optimization of Lycorine-Derived Phenanthridine Derivatives as Wnt/β-Catenin Signaling Pathway Agonists” (J Nat Prod, 2016).
Active and inactive are the calls of the source. The calls are words filed in the database; no cut-off is given here.

Key:
Type in all cases: cell-based
[1] = Activation of Wnt/beta-catenin signaling pathway in HEK293T cells in presence of Wnt3a-conditioned medium incubated for 6 hrs by luciferase reporter gene assay; conditions: Homo sapiens; HEK-293T
In short: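 HEK293T cells were grown in DMEM with 10% heat-inactivated FBS at 37 °C in 5% CO2. Cells were seeded in 24-well plates and lipofected with 250 ng total plasmid per well: 20 ng TOPFlash, 25 ng EGFP-C1, and LacZ plasmid as filler. Luciferase luminescence was normalized to lysate GFP fluorescence. The value reported is the concentration doubling Wnt activation.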

[2] = Activation of Wnt/beta-catenin signaling pathway in HEK293T cells assessed as increase in Axin-2 expression at 5 to 20 uM in presence of Wnt3a-conditioned medium incubated for 6 hrs by quantitative real time PCR analysis; conditions: Homo sapiens, HEK-293T
In short: (§1)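 HEK293T cells were grown in DMEM with 10% (v/v) heat-inactivated FBS at 37 °C in 5% CO2/95% air. Cells were exposed to compound together with control medium or Wnt3a-conditioned medium for 6 h.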

[3] = Activation of Wnt/beta-catenin signaling pathway in HEK293T cells assessed as increase in NKD1 expression at 5 to 20 uM in presence of Wnt3a-conditioned medium incubated for 6 hrs by quantitative real time PCR analysis; conditions: Homo sapiens, HEK-293T; in short: as §1
[4] = Activation of Wnt/beta-catenin signaling pathway in HEK293T cells preincubated for 1 hr followed by Wnt3a stimulation and subsequent addition of compound measured after 6 hrs by luciferase reporter gene assay; conditions: Homo sapiens; HEK-293T

| Structure (SMILES) | CD [1] | also measured |
| --- | --- | --- |
| CCc1cccc2c1N(C)Cc1cc(OCc3cc(C)nn3C)c(OCc3cc(C)nn3C)cc1-2 | inactive | – |
| CCOc1cc2c(cc1OCC)-c1cccc(CC)c1N(C)C2 | 5 µM | – |
| O=C1N[C@H]2[C@H](CS[C@H]2CCCCC(=O)ON2C(=O)CCC2=O)N1 | – | Activity [1]: inactive |
| [N-]=[N+]=NCCNC(=O)CCCC[C@@H]1SC[C@@H]2NC(=O)N[C@@H]21 | – | Activity [1]: inactive |
| CCc1cccc2c1N(C)Cc1cc(OCc3cc(C)n(C)n3)c(OCc3cc(C)n(C)n3)cc1-2 | inactive | – |
| CCc1cccc2c1N(C)Cc1cc(OCc3cc(OC)cc(OC)c3)c(OCc3cc(OC)cc(OC)c3)cc1-2 | inactive | – |
| NCCn1cc(COc2cccc(OCc3cn(CCN)nn3)c2)nn1 | – | Activity [1]: Active |
| CCc1cccc2c1N(C)Cc1cc(OCc3cc4cc(Cl)ccc4s3)c(OCc3cc4cc(Cl)ccc4s3)cc1-2 | inactive | Activity [2]: inactive; Activity [3]: inactive |
| CCc1cccc2c1N(C)Cc1cc(OCc3cn(CCNC(=O)CCCC[C@@H]4SC[C@@H]5NC(=O)N[C@@H]54)nn3)c(OCc3cn(CCNC(=O)CCCC[C@@H]4SC[C@@H]5NC(=O)N[C@@H]54)nn3)cc1-2 | – | CD [4]: 0.325 µM |
| CCc1cccc2c1N(C)Cc1cc(OCc3ccc(-n4cccn4)cn3)c(OCc3ccc(-n4cccn4)cn3)cc1-2 | inactive | – |
| CCc1cccc2c1N(C)Cc1cc(OC)c(OC)cc1-2 | 2.5 µM | – |
| NCCn1cc(COc2ccccc2OCc2cn(CCN)nn2)nn1 | – | Activity [1]: Active |
| C=Cc1cccc2c1N(C)Cc1cc(O)c(O)cc1-2 | 10 µM | – |
| CCc1cccc2c1N(C)Cc1cc(OCc3cn(CCNC(C)=O)nn3)c(OCc3cn(CCNC(C)=O)nn3)cc1-2 | 2.5 µM | Activity [2]: Active; Activity [3]: Active |
| C=Cc1cccc2c1N(C)Cc1cc(OCC)c(OCC)cc1-2 | inactive | – |
| CCc1cccc2c1N(C)Cc1cc(OCc3ccc(-c4ccccc4C(=O)OC)cc3)c(OCc3ccc(-c4ccccc4C(=O)OC)cc3)cc1-2 | inactive | Activity [2]: inactive; Activity [3]: inactive |
| O=C(O)CCCC[C@@H]1SC[C@@H]2NC(=O)N[C@@H]21 | – | Activity [1]: inactive |
| C#CCOc1cc2c(cc1OCC#C)-c1cccc(CC)c1N(C)C2 | 5 µM | – |
| CCc1cccc2c1N(C)Cc1cc3c(cc1-2)OCO3 | 5 µM | – |
| C=Cc1cccc2c1N(C)Cc1cc3c(cc1-2)OCO3 | inactive | – |
| CCc1cccc2c1N(C)Cc1cc(OCc3cn(CCN)nn3)c(OCc3cn(CCN)nn3)cc1-2 | 1.25 µM | Activity [2]: Active; Activity [3]: Active |
| CCc1cccc2c1N(C)Cc1cc(O)c(O)cc1-2 | 5 µM | – |
